# In ChEMBL document CHEMBL3414537, “Efficient synthesis and biological activity of Psammaplin A and its analogues as antitumor agents” (Eur J Med Chem, 2015):
# Active and inactive are the calls of the source. The rule behind the calls is not given here.
# Assays:
# A549 [1] = experiment: Cytotoxicity against human A549 cells by SRB assay; type: functional, cell-based
# How it was run: (§1)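 Cells at 3.5 × 10^4 cells/mL in RPMI 1640 with 10% heat-inactivated FBS were exposed to a range of concentrations for 72 h. They were then TCA-fixed (10%) and stained with sulforhodamine B. Growth is expressed as % of solvent-treated control, and IC50 is obtained by non-linear regression. Means of ≥3 experiments.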
# [2] = Cytotoxicity against human HCT116 cells by SRB assay; type: functional, cell-based; settings: HCT-116; how it was run: as §1
# A549 [3] = experiment: Antiproliferative activity against human A549 cells assessed as shrunken and sharp shape at 0.4 uM after 24 hrs by phase contrast microscopy; type: functional, cell-based
# How it was run: (§2)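 A549 cells (RPMI 1640, 10% heat-inactivated FBS, 37 °C, 5% CO2) exposed to 0.2–1.6 µM for 24 h; TSA 0.4 µM run alongside. Cell shape examined by phase-contrast microscopy.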
# [4] = target: T1, Histone deacetylase (Homo sapiens) (UniProt Q13547+O15379+Q9UBN7+Q92769+Q9UQL6+Q8WUI4+Q9BY41+Q96DB2+P56524+Q9UKV0+Q969S8); experiment: Inhibition of HDAC in human A549 cells assessed as increase in acetylated histone 3 expression level at 1.6 uM after 24 hrs by western blotting analysis; type: cell-based
# How it was run: (§3)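 After 24 h exposure (0.2–1.6 µM), A549 lysates were prepared in Tris-HCl pH 6.8/4% SDS buffer with protease and phosphatase inhibitors at 4 °C. Equal protein was separated by SDS-PAGE and transferred to PVDF. Membranes were blocked in 5% BSA/TBS-Tween for 2 h, incubated with primary antibody overnight at 4 °C, then HRP secondary for 1 h, with chemiluminescent detection.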
# [5] = target: T1, Histone deacetylase (Homo sapiens); experiment: Inhibition of HDAC in human A549 cells at 1.6 uM after 24 hrs by fluorescence assay; type: cell-based
# A549 [6] = experiment: Antitumor activity against human A549 cells xenografted in athymic BALB/c nu/nu mouse assessed as reduction in tumor weight at 30 mg/kg, ip administered thrice a week measured after 35 days relative to vehicle-treated control; type: functional, organism-based; set-up: dose 30 mg/kg
# How it was run: (§4)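 Male BALB/c nu/nu mice (6 weeks) were implanted s.c. in the right flank with 1 × 10^7 A549 cells. Dosing started at tumor volume 50–60 mm3, with 6 mice per group. Treatment was 15 or 30 mg/kg i.p. three times weekly in 0.05% Tween-80/0.9% NaCl, with vehicle and paclitaxel 5 mg/kg controls. Tumor volume was followed to day 35, and end-point tumors were weighed.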
# A549 [7] = experiment: Induction of phosphorylated ERK level in human A549 cells after 24 hrs by Western blotting analysis; type: cell-based; how it was run: as §3
# A549 [8] = experiment: Antitumor activity against human A549 cells xenografted in athymic BALB/c nu/nu mouse assessed as inhibition of Ki-67 expression in central and edge region of tumor at 15 to 30 mg/kg, ip administered thrice a week measured after 35 days by immunohistochemical analysis relative to vehicle-treated control; type: functional, organism-based
# How it was run: (§5)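 In the A549 nude-mouse xenograft (15 or 30 mg/kg i.p. thrice weekly, vehicle control), end-point tumor sections were incubated overnight at 4 °C with Ki-67 antibody. Detection used an HRP polymer system with hematoxylin-eosin counterstain, and sections were imaged by light microscopy.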
# A549 [9] = experiment: Antitumor activity against human A549 cells xenografted in athymic BALB/c nu/nu mouse assessed as reduction in tumor weight at 15 to 30 mg/kg, ip administered thrice a week measured after 35 days relative to vehicle-treated control; type: functional, organism-based; how it was run: as §4
# A549 [10] = experiment: Antitumor activity against human A549 cells xenografted in athymic BALB/c nu/nu mouse assessed as tumor growth inhibition at 15 mg/kg, ip administered thrice a week measured after 35 days relative to vehicle-treated control; type: functional; settings: 840 h, route intraperitoneal, read-out: TGI; how it was run: as §4
# [11] = target: T1, Histone deacetylase (Homo sapiens); experiment: Inhibition of HDAC in human A549 cells assessed as increase in acetylated histone 3 expression level after 24 hrs by western blotting analysis; type: cell-based; how it was run: as §3
# A549 [12] = experiment: Antitumor activity against human A549 cells xenografted in athymic BALB/c nu/nu mouse assessed as change in cell number in edge or peripheral region of tumor at 15 to 30 mg/kg, ip administered thrice a week measured after 35 days by immunohistochemical analysis relative to vehicle-treated control; type: functional, organism-based; how it was run: as §5
# A549 [13] = experiment: Antitumor activity against human A549 cells xenografted in athymic BALB/c nu/nu mouse assessed as tumor growth inhibition at 30 mg/kg, ip administered thrice a week measured after 35 days relative to vehicle-treated control; type: functional; settings: 840 h, route intraperitoneal, read-out: TGI; how it was run: as §4
# Mus musculus = experiment: Toxicity in athymic BALB/c nu/nu mouse xenografted with human A549 cells assessed as change in body weight at 15 to 30 mg/kg, ip administered thrice a week measured after 35 days relative to vehicle-treated control; type: organism-based; set-up: dose 15-30 mg/kg, route intraperitoneal; settings: in vivo, 840 h
# A549 [14] = experiment: Antitumor activity against human A549 cells xenografted in athymic BALB/c nu/nu mouse assessed as change in cell number in central region of tumor at 15 to 30 mg/kg, ip administered thrice a week measured after 35 days by immunohistochemical analysis relative to vehicle-treated control; type: functional, organism-based; how it was run: as §5
# A549 [15] = experiment: Induction of phosphorylated AKT level in human A549 cells after 24 hrs by Western blotting analysis; type: cell-based; how it was run: as §3
# A549 [16] = experiment: Antiproliferative activity against human A549 cells assessed as shrunken and sharp shape at 1.6 uM after 24 hrs by phase contrast microscopy; type: functional, cell-based; how it was run: as §2
# A549 [17] = experiment: Antiproliferative activity against human A549 cells assessed as morphological changes after 24 hrs by phase contrast microscopy; type: functional, cell-based; how it was run: as §2
# [18] = target: T1, Histone deacetylase (Homo sapiens); experiment: Inhibition of HDAC in human A549 cells after 24 hrs by fluorescence assay; type: cell-based
structure (smiles),measurement,setting,value
O=C(NCCSSCCNC(=O)/C(Cc1cc(Cl)cc(Cl)c1Cl)=N/O)/C(Cc1cc(Cl)cc(Cl)c1Cl)=N\O,IC50,A549 [1],5.09 µM
same,IC50,[2],4.23 µM
CC(C)(C)c1ccc(C/C(=N/O)C(=O)NCCSSCCNC(=O)/C(Cc2ccc(C(C)(C)C)cc2)=N/O)cc1,IC50,A549 [1],1.78 µM
same,IC50,[2],1.67 µM
O=C(NCCSSCCNC(=O)/C(Cc1ccc(Oc2ccccc2)cc1)=N/O)/C(Cc1ccc(Oc2ccccc2)cc1)=N\O,IC50,A549 [1],> 100 µM
same,IC50,[2],20.4 µM
CCCOc1ccc(C/C(=N/O)C(=O)NCCSSCCNC(=O)/C(Cc2ccc(OCCC)cc2)=N/O)cc1,IC50,A549 [1],13.5 µM
same,IC50,[2],15.5 µM
O=C(NCCSCCNC(=O)/C(Cc1ccc(OCc2ccccc2)cc1)=N\O)/C(Cc1ccc(OCc2ccccc2)cc1)=N\O,IC50,A549 [1],2.5 µM
same,IC50,[2],> 100 µM
O=C(NCCSSCCNC(=O)/C(Cc1ccc(Cl)c(Cl)c1)=N/O)/C(Cc1ccc(Cl)c(Cl)c1)=N\O,IC50,A549 [1],1.6 µM
same,IC50,[2],1.46 µM
O=C(NCCS)/C(Cc1ccc(OCc2ccccc2)cc1)=N\O,IC50,A549 [1],40 µM
same,IC50,[2],85.1 µM
CC(/C=C/C(=O)NO)=C\[C@@H](C)C(=O)c1ccc(N(C)C)cc1,Activity,A549 [3],Active
O=C(NCCSSCCNC(=O)/C(Cc1ccc(OC2CCCC2)cc1)=N/O)/C(Cc1ccc(OC2CCCC2)cc1)=N\O,IC50,A549 [1],1.4 µM
same,IC50,[2],5.34 µM
O=C(NCCSSCCNC(=O)/C(Cc1ccc(OCc2ccccc2)cc1)=N/O)/C(Cc1ccc(OCc2ccccc2)cc1)=N\O,IC50,A549 [1],1.12 µM
same,IC50,[2],1.57 µM
O=C(NCCSSCCNC(=O)/C(Cc1ccc(O)c(Br)c1)=N/O)/C(Cc1ccc(O)c(Br)c1)=N/O [PSAMMAPLIN A],IC50,A549 [1],1.18 µM
same,inhibition,[4],Active
same,inhibition,[5],Active
same,IC50,[2],1.62 µM
same,Activity,A549 [6],Active
O=C(NCCCl)/C(Cc1ccc(OCc2ccccc2)cc1)=N\O,IC50,A549 [1],> 100 µM
same,IC50,[2],> 100 µM
O=C(NCCSSCCNC(=O)/C(Cc1ccc2ccccc2c1)=N/O)/C(Cc1ccc2ccccc2c1)=N\O,Activity,A549 [1],Dose-dependent effect
same,IC50,A549 [1],1.2 µM
same,Activity,A549 [7],Dose-dependent effect
same,inhibition,A549 [8],Active
same,Activity,A549 [9],Active
same,inhibition in vivo at 15 mg/kg,A549 [10],30.4%
same,inhibition,[11],Dose-dependent effect
same,Activity,A549 [12],Active
same,inhibition in vivo at 30 mg/kg,A549 [13],47.6%
same,Activity,Mus musculus,Non-toxic
same,IC50,[2],1.3 µM
same,Activity,A549 [14],inactive
same,Activity,A549 [15],Dose-dependent effect
same,Activity,A549 [16],Active
same,Activity,A549 [17],Dose-dependent effect
same,inhibition,[18],Dose-dependent effect
COc1ccc(C/C(=N/O)C(=O)NCCSSCCNC(=O)/C(Cc2ccc(OC)cc2)=N/O)cc1,IC50,A549 [1],2.81 µM
same,IC50,[2],4.39 µM
CO/N=C(/Cc1ccc(OC)c(Br)c1)C(=O)NCCSSCCNC(=O)/C(Cc1ccc(OC)c(Br)c1)=N\OC,IC50,A549 [1],9.2 µM
same,IC50,[2],10.7 µM
O=C(NCCSSCCNC(=O)/C(Cc1ccc(Br)cc1)=N/O)/C(Cc1ccc(Br)cc1)=N\O,IC50,A549 [1],5.89 µM
same,IC50,[2],7.24 µM
O=C(NCCSSCCNC(=O)/C(Cc1c2ccccc2cc2ccccc12)=N\O)/C(Cc1c2ccccc2cc2ccccc12)=N\O,IC50,A549 [1],18.5 µM
same,IC50,[2],28.4 µM
O=C(NCCSSCCNC(=O)/C(Cc1ccc(Cl)cc1)=N/O)/C(Cc1ccc(Cl)cc1)=N\O,IC50,A549 [1],2.58 µM
same,IC50,[2],2.03 µM
O=C(NCCSSCCNC(=O)/C(Cc1ccc(F)cc1)=N/O)/C(Cc1ccc(F)cc1)=N\O,IC50,A549 [1],3.5 µM
same,IC50,[2],3.78 µM
O=C(NCCSSCCNC(=O)/C(Cc1cccc2ccccc12)=N/O)/C(Cc1cccc2ccccc12)=N\O,IC50,A549 [1],> 100 µM
same,IC50,[2],> 100 µM
O=C(NCCSSCCNC(=O)/C(Cc1ccc([N+](=O)[O-])cc1)=N/O)/C(Cc1ccc([N+](=O)[O-])cc1)=N\O,IC50,A549 [1],2.66 µM
same,IC50,[2],1.8 µM
O=C(NCCSSCCNC(=O)/C(Cc1cc(Cl)cc(Cl)c1)=N/O)/C(Cc1cc(Cl)cc(Cl)c1)=N\O,IC50,A549 [1],2.28 µM
same,IC50,[2],2.1 µM
O=C(NCCCCl)/C(Cc1ccc(OCc2ccccc2)cc1)=N\O,IC50,A549 [1],> 100 µM
same,IC50,[2],> 100 µM
O=C(NCCCCCCNC(=O)/C(Cc1ccc(OCc2ccccc2)cc1)=N\O)/C(Cc1ccc(OCc2ccccc2)cc1)=N\O,IC50,A549 [1],20.1 µM
same,IC50,[2],> 100 µM
Cc1ccc(C/C(=N/O)C(=O)NCCSSCCNC(=O)/C(Cc2ccc(C)cc2)=N/O)cc1,IC50,A549 [1],6.09 µM
same,IC50,[2],5.63 µM
CCOc1ccc(C/C(=N/O)C(=O)NCCSSCCNC(=O)/C(Cc2ccc(OCC)cc2)=N/O)cc1,IC50,A549 [1],1.37 µM
same,IC50,[2],1.61 µM
CO/N=C(/Cc1ccc(OC)cc1)C(=O)NCCSSCCNC(=O)/C(Cc1ccc(OC)cc1)=N\OC,IC50,A549 [1],> 100 µM
same,IC50,[2],> 100 µM
CCCCOc1ccc(C/C(=N/O)C(=O)NCCSSCCNC(=O)/C(Cc2ccc(OCCCC)cc2)=N/O)cc1,IC50,A549 [1],41.1 µM
same,IC50,[2],23.8 µM
O=C(NCCSSCCNC(=O)/C(Cc1ccccc1)=N/O)/C(Cc1ccccc1)=N\O,IC50,A549 [1],6.55 µM
same,IC50,[2],6.22 µM
